Measured values published in ChEMBL document CHEMBL1157467, “Discovery of nonsteroidal 17beta-hydroxysteroid dehydrogenase 1 inhibitors by pharmacophore-based screening of virtual compound libraries” (J Med Chem, 2008).
Calls of active or inactive are those of the source. The rule behind the calls is not given here.

Experiments:
[1] = target: T1, 17-beta-hydroxysteroid dehydrogenase type 2 (Homo sapiens) (UniProt P37059); assay: Inhibition of human recombinant 17beta-HSD2 expressed in HEK293 cell lysate assessed as conversion of radiolabeled estrone to estradiol at 40 uM; assay type: cell-free; design: scale not given: the % may be the effect or the level left
T1 sequence (whole entry): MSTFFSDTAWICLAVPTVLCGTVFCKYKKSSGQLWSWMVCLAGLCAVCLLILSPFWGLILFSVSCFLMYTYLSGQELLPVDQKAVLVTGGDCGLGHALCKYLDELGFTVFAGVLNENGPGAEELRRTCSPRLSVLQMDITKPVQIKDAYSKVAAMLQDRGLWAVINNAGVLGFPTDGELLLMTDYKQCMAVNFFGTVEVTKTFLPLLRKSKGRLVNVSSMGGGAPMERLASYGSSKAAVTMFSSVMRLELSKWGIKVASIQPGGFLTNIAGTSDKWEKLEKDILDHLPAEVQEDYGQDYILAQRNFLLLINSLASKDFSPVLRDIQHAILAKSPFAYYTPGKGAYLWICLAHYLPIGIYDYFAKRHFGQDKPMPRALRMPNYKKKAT

[2] = target: T2, 17-beta-hydroxysteroid dehydrogenase type 1 (Homo sapiens) (UniProt P14061); assay: Inhibition of human recombinant 17beta-HSD1 expressed in HEK293 cell lysate assessed as conversion of radiolabeled estrone to estradiol at 20 uM; assay type: cell-free; design: scale not given: the % may be the effect or the level left
T2 sequence (whole entry): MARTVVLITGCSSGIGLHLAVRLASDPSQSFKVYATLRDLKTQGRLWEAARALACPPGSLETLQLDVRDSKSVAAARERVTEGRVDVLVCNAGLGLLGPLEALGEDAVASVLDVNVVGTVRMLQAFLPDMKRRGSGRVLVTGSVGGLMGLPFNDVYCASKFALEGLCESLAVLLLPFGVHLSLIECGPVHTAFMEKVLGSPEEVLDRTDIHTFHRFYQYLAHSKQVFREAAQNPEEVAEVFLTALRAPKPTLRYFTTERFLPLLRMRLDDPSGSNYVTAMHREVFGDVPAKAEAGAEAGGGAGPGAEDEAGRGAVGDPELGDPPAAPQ
Outline: (§1)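 HEK-293 cells transiently transfected with human 17β-HSD1 by calcium phosphate were harvested 48 h later, and the pellets were frozen at -70 °C. Pellets were resuspended in 50 mM potassium phosphate, 20% glycerol and 1 mM EDTA. Conversion of 200 nM radiolabeled estrone to estradiol was measured immediately with 500 µM NADPH. […] DMSO was ≤0.1%. Values are mean ± SD from three independent experiments.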

[3] = target: T3, Aldo-keto reductase family 1 member C3 (Homo sapiens) (UniProt P42330); assay: Inhibition of human recombinant 17beta-HSD5 expressed in intact HEK293 cells assessed as conversion of androstenedione to testosterone at 20 uM after 24 hrs; assay type: cell-based; design: scale not given: the % may be the effect or the level left
T3 sequence (whole entry): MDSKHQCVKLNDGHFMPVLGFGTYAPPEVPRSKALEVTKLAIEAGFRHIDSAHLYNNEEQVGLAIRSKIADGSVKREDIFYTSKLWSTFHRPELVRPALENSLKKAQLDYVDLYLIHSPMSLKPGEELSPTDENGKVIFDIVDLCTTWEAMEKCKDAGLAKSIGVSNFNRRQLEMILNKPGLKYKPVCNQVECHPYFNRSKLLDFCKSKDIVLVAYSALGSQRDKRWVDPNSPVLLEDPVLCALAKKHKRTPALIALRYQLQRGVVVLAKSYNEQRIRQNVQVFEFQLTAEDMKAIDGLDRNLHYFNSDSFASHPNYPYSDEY
Outline: (§2)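 17β-HSD3 or 17β-HSD5 was transiently expressed in HEK-293 cells. Conversion of androstenedione to testosterone was measured in intact cells without added cofactor. Compounds were tested at 20 µM, with final DMSO ≤0.1%. Values are mean ± SD from three independent experiments.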

[4] = target: T4, 11-beta-hydroxysteroid dehydrogenase 1 (Homo sapiens, UniProt P28845); assay: Inhibition of human recombinant 11beta-HSD1 expressed in HEK293 cell lysate assessed as conversion of radiolabeled estrone to estradiol at 20 uM; assay type: cell-free; design: scale not given: the % may be the effect or the level left
Target sequence in this assay (P28845 whole entry, looked up): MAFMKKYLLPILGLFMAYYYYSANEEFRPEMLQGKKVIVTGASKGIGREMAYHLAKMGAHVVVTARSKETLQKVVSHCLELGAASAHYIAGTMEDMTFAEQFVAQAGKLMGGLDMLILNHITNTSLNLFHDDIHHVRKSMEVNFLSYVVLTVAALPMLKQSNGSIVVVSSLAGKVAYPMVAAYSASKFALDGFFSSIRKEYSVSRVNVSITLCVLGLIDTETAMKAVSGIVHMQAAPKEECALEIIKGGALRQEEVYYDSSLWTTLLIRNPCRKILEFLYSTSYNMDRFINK

[5] = target: T5, 17-beta-hydroxysteroid dehydrogenase type 3 (Homo sapiens) (UniProt P37058); assay: Inhibition of human recombinant 17beta-HSD3 expressed in intact HEK293 cells assessed as conversion of androstenedione to testosterone at 20 uM; assay type: cell-based; design: scale not given: the % may be the effect or the level left; outline: as §2
T5 sequence (whole entry): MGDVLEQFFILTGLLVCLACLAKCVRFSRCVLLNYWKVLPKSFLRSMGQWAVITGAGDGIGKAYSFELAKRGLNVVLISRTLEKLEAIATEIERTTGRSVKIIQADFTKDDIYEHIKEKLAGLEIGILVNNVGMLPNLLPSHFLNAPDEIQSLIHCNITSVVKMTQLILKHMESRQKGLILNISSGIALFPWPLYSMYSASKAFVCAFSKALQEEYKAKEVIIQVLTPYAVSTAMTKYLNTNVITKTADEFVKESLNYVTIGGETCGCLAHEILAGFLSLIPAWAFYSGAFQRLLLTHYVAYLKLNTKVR

[6] = target: T1, 17-beta-hydroxysteroid dehydrogenase type 2 (Homo sapiens); assay: Inhibition of human recombinant 17beta-HSD2 expressed in HEK293 cell lysate assessed as conversion of radiolabeled estrone to estradiol at 20 uM; assay type: cell-free; design: scale not given: the % may be the effect or the level left
[7] = target: T6, 17-beta-hydroxysteroid dehydrogenase type 1 (Homo sapiens, UniProt P14061); assay: Inhibition of human recombinant 17beta-HSD1 expressed in HEK293 cell lysate assessed as conversion of radiolabeled estrone to estradiol; assay type: cell-free; outline: as §1
T6 sequence (P14061 whole entry): T2 sequence (whole entry)

[8] = target: T7, 17-beta-hydroxysteroid dehydrogenase type 2 (Homo sapiens, UniProt P37059); assay: Inhibition of human recombinant 17beta-HSD2 expressed in HEK293 cell lysate assessed as conversion of radiolabeled estrone to estradiol; assay type: cell-free
T7 sequence (P37059 whole entry): T1 sequence (whole entry)

[9] = target: T4, 11-beta-hydroxysteroid dehydrogenase 1; assay: Inhibition of human recombinant 11beta-HSD1 expressed in HEK293 cell lysate assessed as conversion of radiolabeled estrone to estradiol; assay type: cell-free
Target sequence in this assay (P28845 whole entry): as the sequence (P28845 whole entry, looked up) above

| SMILES | Activity [1] [%] | Activity [2] [%] | Activity [3] | Activity [4] [%] | Activity [5] [%] | Activity [6] [%] | IC50 [7] [µM] | IC50 [8] [µM] | Ki [7] [µM] | IC50 [9] [µM] |
| --- | --- | --- | --- | --- | --- | --- | --- | --- | --- | --- |
| O=c1cc(-c2ccccc2)oc2ccccc12 | 63.9 | 94 | – | – | – | – | – | – | – | – |
| CCCCC(=O)Nc1sc2c(c1C(=O)OCC)CCC(/C=N/O)=C2Cl | – | 76 | inactive | 106 | 89 | 48 | – | – | – | – |
| CCOP(=O)(Nc1ccc2c(c1)Cc1c-2cc(Cl)c(NC(C)=O)c1Cl)OCC | – | 90 | 84% | 87 | 86 | 79 | – | – | – | – |
| O=c1cc(-c2ccccc2)oc2cc(O)ccc12 [7-HYDROXYFLAVONE] | 23.1 | 16 | – | – | – | – | 5.25 | > 20 | – | – |
| COc1ccc(-c2coc3cc(O)cc(O)c3c2=O)cc1 [BIOCHANIN] | 10.1 | 45 | – | – | – | – | – | 9.9 | – | – |
| CCOc1cc(/C=N/NC(=O)c2ccccn2)c(Br)c(Br)c1O | – | 88 | inactive | 68 | 95 | 55 | – | – | – | – |
| C[C@]12CC[C@@H]3c4ccc(O)cc4CC[C@H]3[C@@H]1C[C@H](CCCCCCCCC(=O)OC[C@H]1O[C@@H](n3cnc4c(N)ncnc43)[C@H](O)[C@@H]1O)[C@@H]2O | – | – | – | – | – | – | – | – | 0.003 | – |
| O=c1cc(-c2ccccc2)oc2cc(O)cc(O)c12 | 32.8 | 34 | – | – | – | – | – | – | – | – |
| COC(C(=O)Nc1ccc(-c2ccc(NC(=O)C(OC)c3ccccc3)c(C)c2)cc1C)c1ccccc1 (stereo not drawn) | – | 84 | inactive | 110 | 96 | 59 | – | – | – | – |
| CCOc1cc(CNC2C(C)=NN=C2S)cc(Br)c1OCC(=O)NC1CCCCC1 (stereo not drawn) | – | 70 | inactive | 16 | 19 | 105 | – | – | – | 6.2 |
| O=C1CC(c2ccccc2)Oc2ccccc21 (stereo not drawn) | 70.7 | 110 | – | – | – | – | – | – | – | – |
| O=c1c(O)c(-c2ccc(O)cc2)oc2cc(O)cc(O)c12 [KAEMPFEROL] | 4.83 | 13 | – | – | – | – | 1.05 | 0.36 | – | – |
| Cc1cc(OCCOc2ccc(N)cc2)ccc1N1C(N)=NC(N)=NC1(C)C | – | 84 | inactive | 99 | 99 | 59 | – | – | – | – |
| COc1ccc([C@@H]2CC(=O)c3c(O)cc(O)cc3O2)cc1O | 36.4 | 44 | – | – | – | – | – | – | – | – |
| Cc1ccc(S(=O)(=O)N/N=C2\C=C[C@H]3[C@@H]4CC=C5C[C@@H](O)CC[C@]5(C)[C@H]4CC[C@]23C)cc1 | – | 63 | 45% | 9 | 69 | 97 | 47 | – | – | 3.8 |
| Cc1cc2c(C(C)C)c(O)c(O)c(C=O)c2c(O)c1-c1c(C)cc2c(C(C)C)c(O)c(O)c(C=O)c2c1O | 64.8 | 60 | – | – | – | – | – | – | – | – |
| CC1(C)[C@@H](O)CC[C@]2(C)[C@H]3C(=O)C=C4[C@@H]5C[C@@](C)(C(=O)O)CC[C@]5(C)CC[C@@]4(C)[C@]3(C)CC[C@@H]12 | 24.5 | 53 | – | – | – | – | – | – | – | – |

| SMILES | Activity [1] [%] | Activity [2] [%] | Activity [3] | Activity [4] [%] | Activity [5] [%] | Activity [6] [%] | IC50 [7] [µM] | IC50 [8] [µM] | Ki [7] [µM] | IC50 [9] [µM] |
| --- | --- | --- | --- | --- | --- | --- | --- | --- | --- | --- |
| O=C1CC(c2ccccc2O)Oc2ccccc21 (stereo not drawn) | 50.7 | 95 | – | – | – | – | – | – | – | – |
| CCOc1cc(/C=N/NC(N)=O)c(Br)c(Br)c1OCC(=O)Nc1ccc(C)cc1 | – | 16 | inactive | 70 | 96 | 76 | 5.7 | – | – | > 50 |
| O=C1CC(c2ccc(O)cc2)Oc2ccccc21 (stereo not drawn) | 63.6 | 99 | – | – | – | – | – | – | – | – |
| Cc1c(/C=N/N=C2\CC[C@H]3[C@@H]4CCc5cc(O)ccc5[C@H]4CC[C@]23C)cnn1C | – | 34 | inactive | 81 | 75 | 63 | 33 | – | – | – |
| Cc1cc(/C=N/NC(=O)C(O)(c2ccccc2)c2ccccc2)c(C)n1-c1ccc(O)cc1 | – | 73 | inactive | 90 | 76 | 113 | – | – | – | – |
| O=C1CC(c2ccccc2)Oc2ccc(O)cc21 (stereo not drawn) | 42.5 | 102 | – | – | – | – | – | – | – | – |
| O=S(=O)(Nc1ccccc1)c1ccc2c(c1)Cc1cc(S(=O)(=O)Nc3ccccc3)ccc1-2 | – | 75 | inactive | 56 | 80 | 76 | – | – | – | – |
| Cc1cc(-c2ccc(NS(=O)(=O)c3ccccc3)c(C)c2)ccc1NS(=O)(=O)c1ccccc1 | – | 64 | inactive | 101 | 92 | 56 | – | – | – | – |
| COc1c2c(cc3c1C1Oc4c(ccc(O)c4CC=C(C)C)C1CO3)OC(C)(C)C=C2 (stereo not drawn) | – | 54 | inactive | 96 | 55 | 86 | 19 | – | – | – |
| C[C@]12CC[C@@H]3c4ccc(OC5CCCCO5)cc4CC[C@H]3[C@@H]1CC[C@@H]2O (stereo partly drawn) | – | 74 | inactive | 365 | 57 | 90 | – | – | – | 20 |
| O=S1OCC2C(CO1)C1(Cl)C(Cl)=C(Cl)C2(Cl)C1(Cl)Cl (stereo not drawn) [ENDOSULFAN] | 51.1 | 25 | – | – | – | – | 48.2 | – | – | – |
| O=c1c(-c2ccc(O)cc2)coc2cc(O)cc(O)c12 [GENISTEIN] | 15.7 | 17 | – | – | – | – | 2.21 | – | – | – |
| CCCCN(C)C(=O)CCCCCS[C@@H]1C[C@@H]2[C@H](CC[C@]3(C)[C@@H](O)CC[C@@H]23)c2ccc(O)cc21 | – | – | – | – | – | – | 0.17 | – | – | – |
| O=c1cc(-c2ccc(O)cc2)oc2cc(O)cc(O)c12 [APIGENIN] | 25.2 | 10 | – | – | – | – | 0.71 | > 20 | – | – |
| O=C1C[C@@H](c2ccc(O)cc2)Oc2cc(O)cc(O)c21 [NARINGENIN] | 12.6 | 17.2 | – | – | – | – | 4.96 | 14.4 | – | – |
| O=c1c(O)c(-c2ccc(O)c(O)c2)oc2cc(O)cc(O)c12 [QUERCETIN] | 6.07 | 65 | – | – | – | – | – | 1.54 | – | – |
| O=c1c(-c2ccc(O)cc2)coc2cc(O)ccc12 | 58.3 | 35 | – | – | – | – | – | – | – | – |
